Reference: ChEMBL document CHEMBL1139721, “Inhibition of P-glycoprotein-mediated multidrug efflux by aminomethylene and ketomethylene analogs of reversins” (Bioorg Med Chem Lett, 2006)
Peptide text beside a SMILES is read from it. * marks the point of attachment. Cbz = O=C(OCc1ccccc1)*; Boc = CC(C)(C)OC(=O)*; OcHex = C1CCC(O*)CC1; OBn = c1ccc(CO*)cc1; OtBu = CC(C)(C)O*

tested on: K562/R7; assay: Inhibition of P-glycoprotein-mediated daunorubicin efflux in K562/R7 cells at 10 uM relative to control; format: cell-based; conditions: Homo sapiens
Outline: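 K562/R7 human leukemic cells with high P-glycoprotein expression, 1 million per mL RPMI 1640, incubated 1 h at 37 °C with daunorubicin (10 μM final) with or without inhibitor at 10 µM. Cells washed twice in ice-cold PBS, held on ice, then read by flow cytometry. Activity expressed relative to cyclosporin A (2 μM final, set as 100%). Duplicates, at least three separate experiments; SD reported.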

SMILES | inhibition [%]
CC(C)(C)OC(=O)N[C@@H](CCC(=O)OC1CCCCC1)C(=O)N[C@@H](CCCCNC(=O)OCc1ccccc1)C(=O)OC(C)(C)C (Boc-Glu(OcHex)-Lys(Cbz)-OtBu) | 85.4
CC(C)C(OC(=O)CC[C@H](NCCCC(=O)N[C@@H](CCC(=O)OCc1ccccc1)C(=O)OCc1ccccc1)C(=O)OCc1ccccc1)C(C)C | 54.7
CC(C)(C)OC(=O)N[C@@H](CCC(=O)OCc1ccccc1)CN[C@@H](CCCCNC(=O)OCc1ccccc1)C(=O)OC(C)(C)C | 79.1
CC(C)(C)OC(=O)N[C@@H](CC(=O)OCc1ccccc1)C(=O)CCC(=O)N[C@@H](CCCCNC(=O)OCc1ccccc1)C(=O)OC(C)(C)C | 86.6
CC(C)(C)OC(=O)N[C@@H](CC(=O)OCc1ccccc1)C(=O)N[C@@H](CCCCNC(=O)OCc1ccccc1)C(=O)OC(C)(C)C (Boc-Asp(OBn)-Lys(Cbz)-OtBu) | 72.7
O=C(CCCN[C@@H](CCC(=O)OC1CCCCC1)C(=O)OCc1ccccc1)N[C@@H](CCC(=O)OCc1ccccc1)C(=O)OCc1ccccc1 | 98.3
O=C(CCC(=O)N[C@@H](CCC(=O)OC1CCCCC1)C(=O)OCc1ccccc1)N[C@@H](CCC(=O)OCc1ccccc1)C(=O)OCc1ccccc1 | 94.5
CC(C)C(OC(=O)CC[C@H](NC(=O)OC(C)(C)C)C(=O)N[C@@H](CCCCNC(=O)OCc1ccccc1)C(=O)OC(C)(C)C)C(C)C | 52.7
CC(C)(C)OC(=O)N[C@H](CN[C@@H](CCCCNC(=O)OCc1ccccc1)C(=O)OC(C)(C)C)CC(=O)OCc1ccccc1 | 74.1
CC(C)C(OC(=O)CC[C@@H](C(=O)OCc1ccccc1)N(CCCC(=O)N[C@@H](CCC(=O)OCc1ccccc1)C(=O)OCc1ccccc1)CCCC(=O)N[C@@H](CCC(=O)OCc1ccccc1)C(=O)OCc1ccccc1)C(C)C | 3.35
O=C(CCC(=O)N[C@@H](CCC(=O)OCc1ccccc1)C(=O)OCc1ccccc1)N[C@@H](CCC(=O)OCc1ccccc1)C(=O)OCc1ccccc1 | 93.7
O=C(CCCN[C@@H](CC(=O)OCc1ccccc1)C(=O)OCc1ccccc1)N[C@@H](CCC(=O)OCc1ccccc1)C(=O)OCc1ccccc1 | 82.2
